Laboratory results published in ChEMBL document CHEMBL3244400, “Synthesis of 3,4-dihydro-4-oxothieno[2,3-d]pyrimidine-2-carboxylates, a new series of orally active antiallergy agents” (J Med Chem, 1979).
The source made the active and inactive calls. The rule behind the calls is not given here.

Tests used:
Rattus norvegicus [1] = assay: Antiallergic activity against egg albumin-induced anaphylaxis in po dosed sensitized rat compound administered 15 mins prior to antigen challenge as single dose by passive cutaneous anaphylaxis test; format: functional
Method in brief: (§1)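 Male Sprague–Dawley or Wistar rats (100–150 g) were passively sensitized by two intradermal dilutions of rat anti-egg-albumin serum, which was mainly IgE and raised with EA im (10 mg/kg) plus killed pertussis vaccine iv. After 48 h, drug or vehicle was given. Rats were then challenged iv with EA plus Evans Blue (25 mg/kg each). Spot diameter was read 20–30 min later; ≥5 rats/compound. % inhibition was calculated versus control mean diameter.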

Rattus norvegicus [2] = assay: Antiallergic activity against egg albumin-induced anaphylaxis in iv dosed sensitized rat compound administered 15 mins prior to antigen challenge as single dose by passive cutaneous anaphylaxis test; format: functional; method in brief: as §1
Mast cell [3] = assay: Inhibition of histamine release in Sprague-Dawley rat peritoneal mast cells at 1.25 uM after 10 mins by fluorimetry relative to control; format: functional
Method in brief: (§2)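 Peritoneal lavage cells from male Sprague–Dawley rats (200–300 g) were sensitized for 2 h at 37 °C in rat anti-EA serum with heparin. Cells were resuspended in buffered HBSS and challenged with EA. Drug was added together with antigen. After 10 min incubation, histamine was measured fluorimetrically. % inhibition was calculated versus release without drug.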

Mast cell [4] = assay: Inhibition of histamine release in Sprague-Dawley rat peritoneal mast cells at 5 uM after 10 mins by fluorimetry relative to control; format: functional; method in brief: as §2
Mast cell [5] = assay: Inhibition of histamine release in Sprague-Dawley rat peritoneal mast cells at 20 uM after 10 mins by fluorimetry relative to control; format: functional; method in brief: as §2
Rattus norvegicus [6] = assay: Inhibition of egg albumin-induced allergic bronchospasm in sensitized, spontaneously breathing and anesthesized Harlan-Wistar rat assessed as drop in pulmonary arterial blood pressure at 0.78 mg/kg administered intraduodenally 15 min prior to antigen challenge (reference value: 32.2 +/- 4.7 %); format: functional; settings: route intraduodenal
Method in brief: (§3)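 Male Harlan-Wistar rats (225–275 g) were sensitized with EA im (1 mg/rat) plus pertussis vaccine ip. After 13–15 days they were urethane-anesthetized (1.5 g/kg ip). Drug was given intraduodenally in methocel or iv in saline, then EA 2 mg/rat iv. Pulmonary ventilation pressure and mean arterial pressure were recorded. Individual responses were compared with a separate vehicle-control group mean; 4–15 rats/group.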

Rattus norvegicus [7] = assay: Inhibition of egg albumin-induced allergic bronchospasm in sensitized, spontaneously breathing and anesthesized Harlan-Wistar rat assessed as drop in pulmonary arterial blood pressure at 0.39 mg/kg administered intraduodenally 15 min prior to antigen challenge (reference value: 32.2 +/- 4.7 %); format: functional; settings: route intraduodenal; method in brief: as §3
Rattus norvegicus [8] = assay: Inhibition of egg albumin-induced allergic bronchospasm in sensitized, spontaneously breathing and anesthesized Harlan-Wistar rat assessed as drop in mean arterial blood pressure at 3.125 mg/kg administered intraduodenally 15 min prior to antigen challenge (reference value: 46.3 +/- 3.5 %); format: functional; settings: route intraduodenal; method in brief: as §3
Rattus norvegicus [9] = assay: Inhibition of egg albumin-induced allergic bronchospasm in sensitized, spontaneously breathing and anesthesized Harlan-Wistar rat assessed as drop in mean arterial blood pressure at 0.78 mg/kg administered intraduodenally 15 min prior to antigen challenge (reference value: 46.3 +/- 3.5 %); format: functional; settings: route intraduodenal; method in brief: as §3
Rattus norvegicus [10] = assay: Inhibition of egg albumin-induced allergic bronchospasm in sensitized, spontaneously breathing and anesthesized Harlan-Wistar rat assessed as drop in mean arterial blood pressure at 0.39 mg/kg administered intraduodenally 15 min prior to antigen challenge (reference value: 46.3 +/- 3.5 %); format: functional; settings: route intraduodenal; method in brief: as §3
Rattus norvegicus [11] = assay: Inhibition of egg albumin-induced allergic bronchospasm in sensitized, spontaneously breathing and anesthesized Harlan-Wistar rat assessed as inhibition of control allergic bronchospasm response at 3.125 mg/kg administered intraduodenally 15 min prior to antigen challenge; format: functional; settings: route intraduodenal; method in brief: as §3
Rattus norvegicus [12] = assay: Inhibition of egg albumin-induced allergic bronchospasm in sensitized, spontaneously breathing and anesthesized Harlan-Wistar rat assessed as inhibition of control allergic bronchospasm response at 0.78 mg/kg administered intraduodenally 15 min prior to antigen challenge; format: functional; settings: route intraduodenal; method in brief: as §3
Rattus norvegicus [13] = assay: Inhibition of egg albumin-induced allergic bronchospasm in sensitized, spontaneously breathing and anesthesized Harlan-Wistar rat assessed as inhibition of control allergic bronchospasm response at 0.39 mg/kg administered intraduodenally 15 min prior to antigen challenge; format: functional; settings: route intraduodenal; method in brief: as §3
Rattus norvegicus [14] = assay: Inhibition of egg albumin-induced allergic bronchospasm in sensitized, spontaneously breathing and anesthesized Harlan-Wistar rat assessed as inhibition of control allergic hypotension response at 3.125 mg/kg administered intraduodenally 15 min prior to antigen challenge; format: functional; settings: route intraduodenal; method in brief: as §3
Rattus norvegicus [15] = assay: Inhibition of egg albumin-induced allergic bronchospasm in sensitized, spontaneously breathing and anesthesized Harlan-Wistar rat assessed as inhibition of control allergic hypotension response at 0.78 mg/kg administered intraduodenally 15 min prior to antigen challenge; format: functional; settings: route intraduodenal; method in brief: as §3
Rattus norvegicus [16] = assay: Inhibition of egg albumin-induced allergic bronchospasm in sensitized, spontaneously breathing and anesthesized Harlan-Wistar rat assessed as inhibition of control allergic hypotension response at 0.39 mg/kg administered intraduodenally 15 min prior to antigen challenge; format: functional; settings: route intraduodenal; method in brief: as §3
Rattus norvegicus [17] = assay: Inhibition of egg albumin-induced allergic bronchospasm in sensitized, spontaneously breathing and anesthesized Harlan-Wistar rat assessed as inhibition of control allergic bronchospasm response compound administered intraduodenally 15 min prior to antigen challenge; format: functional; method in brief: as §3
Rattus norvegicus [18] = assay: Inhibition of egg albumin-induced allergic bronchospasm in sensitized, spontaneously breathing and anesthesized Harlan-Wistar rat assessed as inhibition of control allergic hypotension response compound administered intraduodenally 15 min prior to antigen challenge; format: functional; settings: in the assay text read “bronchospasm response” for “hypotension response”; method in brief: as §3
Rattus norvegicus [19] = assay: Antiallergic activity against egg albumin-induced anaphylaxis in sensitized rat at 30 mg/kg, po administered 15 mins prior to antigen challenge as single dose measured up to 4 hrs by passive cutaneous anaphylaxis test; format: functional, organism-based; parameters: dose 30 mg/kg; method in brief: as §1
Plasma = assay: Drug metabolism in Sprague-Dawley rat plasma assessed as sodium 2-carboxy-6-ethyl-4a,7a-dihydrothieno[2,3-d]pyrimidin-4-olate formation at 50 mg/kg, po; format: ADME, organism-based; parameters: dose 50 mg/kg, route oral; settings: in vivo
Method in brief: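 Mature Sprague–Dawley rats (150–200 g) were fasted overnight and given a single 50 mg/kg oral dose. Blood was taken at 0.5–6 h, two rats per time point. Plasma (1 mL) was acidified to pH 1–2 and extracted twice with CHCl₃. The dried residue was taken up in methanol and quantified by reverse-phase C-18 HPLC.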

Rattus norvegicus [20] = assay: Inhibition of egg albumin-induced allergic bronchospasm in sensitized, spontaneously breathing and anesthesized Harlan-Wistar rat assessed as drop in pulmonary arterial blood pressure at 3.125 mg/kg administered intraduodenally 15 min prior to antigen challenge (reference value: 32.2 +/- 4.7 %); format: functional; settings: route intraduodenal; method in brief: as §3
Rattus norvegicus [21] = assay: Antiallergic activity against egg albumin-induced anaphylaxis in sensitized rat at 5 mg/kg, po administered 15 mins prior to antigen challenge as single dose measured up to 4 hrs by passive cutaneous anaphylaxis test; format: functional, organism-based; parameters: dose 5 mg/kg; method in brief: as §1

CCOC(=O)c1nc2sc(CC(C)C)c(C)c2c(=O)[nH]1
ED50 (Rattus norvegicus [1]): 8.1 mg/kg

CCOC(=O)c1nc2sc(CC)c(I)c2c(=O)[nH]1
ED50 (Rattus norvegicus [1]): 8.1 mg/kg

CCc1sc2nc(C(=O)[O-])nc([O-])c2c1C.O.[Na+].[Na+]
ED50 (Rattus norvegicus [1]): 10 mg/kg

CCOC(=O)c1nc2sc(C(C)C)cc2c(=O)o1
ED50 (Rattus norvegicus [1]): > 10 mg/kg

CCc1cc2c([O-])nc(C(=O)[O-])nc2s1.O.[Na+].[Na+]
ED50 (Rattus norvegicus [1]): 13 mg/kg | ED50 (Rattus norvegicus [2]): 1.2 mg/kg | inhibition at 1.25 µM (Mast cell [3]): 22% | inhibition at 5 µM (Mast cell [4]): 51% | inhibition at 20 µM (Mast cell [5]): 73%

CCOC(=O)c1nc2sc(CC)cc2c(=O)[nH]1
inhibition in vivo at 0.78 mg/kg (Rattus norvegicus [6]): 29.2% | inhibition in vivo at 0.39 mg/kg (Rattus norvegicus [7]): 48.8% | inhibition in vivo at 3.125 mg/kg (Rattus norvegicus [8]): 42.4% | inhibition in vivo at 0.78 mg/kg (Rattus norvegicus [9]): 51.8% | inhibition in vivo at 0.39 mg/kg (Rattus norvegicus [10]): 48.7% | inhibition in vivo at 3.125 mg/kg (Rattus norvegicus [11]): 53.6% | inhibition in vivo at 0.78 mg/kg (Rattus norvegicus [12]): 27.8% | inhibition in vivo at 0.39 mg/kg (Rattus norvegicus [13]): 4.3% | inhibition in vivo at 3.125 mg/kg (Rattus norvegicus [14]): 18.9% | inhibition in vivo at 0.78 mg/kg (Rattus norvegicus [15]): 5.2% | inhibition in vivo at 0.39 mg/kg (Rattus norvegicus [16]): 2.7% | inhibition (Rattus norvegicus [17]): Dose-dependent effect | ED50 (Rattus norvegicus [17]; intraduodenal): 1 mg/kg | inhibition (Rattus norvegicus [18]): Dose-dependent effect | ED50 (Rattus norvegicus [18]; intraduodenal): 1 mg/kg | ED50 (Rattus norvegicus [1]): 2.4 mg/kg | Activity (Rattus norvegicus [19]): Active | Drug metabolism (Plasma): metabolite_detected | inhibition at 1.25 µM (Mast cell [3]): 19% | inhibition at 5 µM (Mast cell [4]): 55% | inhibition at 20 µM (Mast cell [5]): 82% | inhibition in vivo at 3.125 mg/kg (Rattus norvegicus [20]): 17.1%

CCOC(=O)c1nc2sc(C(C)=O)c(C)c2c(=O)o1
Activity (Rattus norvegicus [21]): inactive

CCCCCCc1cc2c(=O)[nH]c(C(=O)OCC)nc2s1
ED50 (Rattus norvegicus [1]): > 5 mg/kg

CC(C)c1cc2c([O-])nc(C(=O)[O-])nc2s1.O.[Na+].[Na+]
ED50 (Rattus norvegicus [1]): > 10 mg/kg | ED50 (Rattus norvegicus [2]): 1 mg/kg

CCOC(=O)c1nc2scc(C)c2c(=O)[nH]1
ED50 (Rattus norvegicus [1]): 50 mg/kg

CCOC(=O)c1nc2sc(C(C)=O)c(C)c2c(=O)[nH]1
ED50 (Rattus norvegicus [1]): 25 mg/kg

O.O=C([O-])c1nc([O-])c2c3c(sc2n1)CCCC3.[Na+].[Na+]
ED50 (Rattus norvegicus [1]): 50 mg/kg

Cc1c(CC(C)C)sc2nc(C(=O)O)[nH]c(=O)c12
Activity (Rattus norvegicus [19]): Active

CCOC(=O)c1nc2sc(N)c(C)c2c(=O)[nH]1
ED50 (Rattus norvegicus [1]): < 50 mg/kg

CCOC(=O)c1nc2sc(CC)c(N)c2c(=O)[nH]1
ED50 (Rattus norvegicus [1]): 10 mg/kg
